Experimental data as given in ChEMBL document CHEMBL1125605 (1991).
In brackets after ≈: the same amount, converted by molar mass.

Assays:
Assay type in all cases: functional
E6SM [1] = assay: Concentration required to inhibit HSV-2(lyons) induced cytopathogenicity in E6SM cells by 50%.; conditions: Homo sapiens
HEL [2] = assay: Concentration required to inhibit VZV (oka) induced cytopathogenicity in HEL cells by 50%.; conditions: Homo sapiens
E6SM [3] = assay: Concentration required to inhibit HSV-1 (KOS) induced cytopathogenicity in E6SM cells by 50%.; conditions: Homo sapiens
E6SM [4] = assay: Concentration required to inhibit HSV-2(G) induced cytopathogenicity in E6SM cells by 50%.; conditions: Homo sapiens
E6SM [5] = assay: Concentration required to inhibit TK-HSV-1 (VMW1837) induced cytopathogenicity in E6SM cells by 50%.; conditions: Homo sapiens
HEL [6] = assay: Concentration required to inhibit CMV (AD-169) induced cytopathogenicity in HEL cells by 50%.; conditions: Homo sapiens
HEL [7] = assay: Concentration required to cause 50% reduction in HEL cell growth.; conditions: Homo sapiens; read-out: MIC
Method in brief: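 Cytotoxicity was measured as inhibition of growth of HEL human embryonic lung fibroblasts. The value is the compound concentration that reduced cell growth by 50%.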

E6SM [8] = assay: Concentration required to inhibit HSV-1 (F) induced cytopathogenicity in E6SM cells by 50%.; conditions: Homo sapiens
HEL [9] = assay: Concentration required to inhibit CMV (Davis) induced cytopathogenicity in HEL cells by 50%.; conditions: Homo sapiens
E6SM [10] = assay: oncentration required to inhibit VV induced cytopathogenicity in E6SM cells by 50%.; conditions: Homo sapiens
HEL [11] = assay: Concentration required to inhibit VZV (YS) induced cytopathogenicity in HEL cells by 50%.; conditions: Homo sapiens
E6SM [12] = assay: Concentration required to cause a microscopically detectable alteration of normal cell morphology in E6SM cells; conditions: Homo sapiens; read-out: MIC
Method in brief: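 Uninfected E6SM human embryonic skin-muscle fibroblasts were exposed to compound and examined under the microscope. The value is the minimum concentration that caused a detectable alteration of normal cell morphology.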

E6SM [13] = assay: Concentration required to inhibit HSV-1 (McIntyre) induced cytopathogenicity in E6SM cells by 50%.; conditions: Homo sapiens
E6SM [14] = assay: Concentration required to inhibit HSV-2(196) induced cytopathogenicity in E6SM cells by 50%.; conditions: Homo sapiens
HEL [15] = assay: Concentration required to inhibit TK-VZV (YSR) induced cytopathogenicity in HEL cells by 50%.; conditions: Homo sapiens
HEL [16] = assay: Concentration required to inhibit TK-VZV (07-1) induced cytopathogenicity in HEL cells by 50%.; conditions: Homo sapiens
E6SM [17] = assay: Concentration required to inhibit TK-HSV-1 (B2006) induced cytopathogenicity in E6SM cells by 50%.; conditions: Homo sapiens
E6SM [18] = assay: Concentration required to inhibit VSV induced cytopathogenicity in E6SM cells by 50%.; conditions: Homo sapiens
Method in brief: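 Antiviral assay in E6SM human embryonic skin-muscle fibroblasts, with cells infected by vesicular stomatitis virus (VSV) in microtiter plates. Virus-induced cytopathogenicity is assessed. The value is the compound concentration that reduces VSV-induced cytopathogenicity by 50%.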

| SMILES | MIC (E6SM [1]) [µg/mL] | MIC (HEL [2]) [µg/mL] | MIC (E6SM [3]) [µg/mL] | MIC (E6SM [4]) [µg/mL] | MIC (E6SM [5]) [µg/mL] | MIC (HEL [6]) [µg/mL] | CC50 (50% cell growth inhibitory concentration) (HEL [7]) [µg/mL] | MIC (E6SM [8]) [µg/mL] | MIC (HEL [9]) [µg/mL] | MIC (E6SM [10]) [µg/mL] | MIC (HEL [11]) [µg/mL] | minimum cytotoxic concentration (morphology alteration) (E6SM [12]) [µg/mL] | MIC (E6SM [13]) [µg/mL] | MIC (E6SM [14]) [µg/mL] | MIC (HEL [15]) [µg/mL] | MIC (HEL [16]) [µg/mL] | MIC (E6SM [17]) [µg/mL] | MIC (E6SM [18]) [µg/mL] |
| --- | --- | --- | --- | --- | --- | --- | --- | --- | --- | --- | --- | --- | --- | --- | --- | --- | --- | --- |
| O=c1[nH]c(=O)n([C@H]2C[C@H](O)[C@@H](CO)O2)cc1-c1ccc(Br)s1 | 150 (≈ 385 µM) | 0.03 (≈ 0.0771 µM) | 0.03 (≈ 0.0771 µM) | 150 (≈ 385 µM) | 150 (≈ 385 µM) | > 100 | 155 (≈ 398 µM) | 0.07 (≈ 0.18 µM) | > 100 | 70 (≈ 180 µM) | 0.03 (≈ 0.0771 µM) | > 400 | 0.02 (≈ 0.0514 µM) | > 200 | > 40 | > 40 | 150 (≈ 385 µM) | – |
| O=c1[nH]c(=O)n([C@H]2C[C@H](O)[C@@H](CO)O2)cc1-c1cccs1 | 100 (≈ 322 µM) | 18 (≈ 58 µM) | 0.45 (≈ 1.45 µM) | 250 (≈ 806 µM) | 150 (≈ 483 µM) | 250 (≈ 806 µM) | > 200 | 0.2 (≈ 0.644 µM) | 250 (≈ 806 µM) | > 400 | 41 (≈ 132 µM) | > 400 | 0.1 (≈ 0.322 µM) | 150 (≈ 483 µM) | > 400 | 180 (≈ 580 µM) | 300 (≈ 967 µM) | – |
| O=c1[nH]c(=O)n([C@@H]2C[C@H](O)[C@@H](CO)O2)cc1-c1cccs1 | 100 (≈ 322 µM) | 75 (≈ 242 µM) | > 200 | > 300 | 150 (≈ 483 µM) | > 100 | 180 (≈ 580 µM) | – | – | > 200 | > 100 | > 400 | – | 150 (≈ 483 µM) | 80 (≈ 258 µM) | 85 (≈ 274 µM) | > 200 | – |
| O=c1[nH]c(=O)n([C@H]2C[C@H](O)[C@@H](CO)O2)cc1-c1ccc(Cl)s1 | > 200 | 0.02 (≈ 0.058 µM) | 0.02 (≈ 0.058 µM) | > 200 | > 200 | > 40 | > 50 | 0.04 (≈ 0.116 µM) | – | > 200 | 0.02 (≈ 0.058 µM) | > 400 | 0.004 (≈ 0.0116 µM) | > 200 | 65 (≈ 189 µM) | 35 (≈ 102 µM) | > 200 | – |
| Nc1nc(=O)n([C@H]2C[C@H](O)[C@@H](CO)O2)cc1-c1cccs1 | 20 (≈ 64.7 µM) | 3 (≈ 9.7 µM) | 1.3 (≈ 4.2 µM) | 45 (≈ 145 µM) | > 100 | 60 (≈ 194 µM) | 45 (≈ 145 µM) | 0.4 (≈ 1.29 µM) | 40 (≈ 129 µM) | 20 (≈ 64.7 µM) | 4 (≈ 12.9 µM) | > 200 | 0.07 (≈ 0.226 µM) | 20 (≈ 64.7 µM) | 30 (≈ 97 µM) | 8 (≈ 25.9 µM) | > 100 | – |
| Cn1ccnc1-c1cn([C@H]2C[C@H](O)[C@@H](CO)O2)c(=O)[nH]c1=O | > 200 | > 400 | > 200 | > 200 | > 200 | > 400 | > 200 | > 200 | > 400 | > 200 | > 400 | > 200 | > 200 | > 200 | > 400 | > 400 | > 200 | – |
| CC1[C@@H](O)[C@@H](CO)O[C@@H]1n1cc(I)c(=O)[nH]c1=O (some centres undefined) | 300 (≈ 815 µM) | 15 (≈ 40.7 µM) | 300 (≈ 815 µM) | 300 (≈ 815 µM) | 150 (≈ 407 µM) | 400 (≈ 1090 µM) | > 200 | 300 (≈ 815 µM) | – | > 400 | 10 (≈ 27.2 µM) | > 400 | 300 (≈ 815 µM) | 300 (≈ 815 µM) | 170 (≈ 462 µM) | 90 (≈ 244 µM) | 300 (≈ 815 µM) | 300 (≈ 815 µM) |
| O=c1[nH]c(=O)n(C2O[C@H](CO)[C@@H](O)[C@@H]2O)cc1-c1cccs1 (some centres undefined) | 20 (≈ 61.3 µM) | 5.5 (≈ 16.9 µM) | 0.2 (≈ 0.613 µM) | 20 (≈ 61.3 µM) | > 400 | 250 (≈ 766 µM) | > 200 | 0.2 (≈ 0.613 µM) | 250 (≈ 766 µM) | > 400 | 6.5 (≈ 19.9 µM) | > 400 | 0.07 (≈ 0.215 µM) | 100 (≈ 306 µM) | > 400 | 370 (≈ 1130 µM) | > 400 | – |
| O=c1[nH]c(=O)n([C@@H]2C[C@@H](O)[C@@H](CO)O2)cc1-c1ccco1 | 150 (≈ 510 µM) | 210 (≈ 714 µM) | 55 (≈ 187 µM) | 300 (≈ 1020 µM) | 70 (≈ 238 µM) | > 100 | 110 (≈ 374 µM) | 40 (≈ 136 µM) | > 100 | 300 (≈ 1020 µM) | 240 (≈ 816 µM) | > 400 | 70 (≈ 238 µM) | 150 (≈ 510 µM) | 240 (≈ 816 µM) | 260 (≈ 884 µM) | > 200 | – |
